Measurements taken from ChEMBL document CHEMBL1125251, “4'-Hydroxy-3-methoxyflavones with potent antipicornavirus activity” (J Med Chem, 1991).
Values after ≈ are worked out from the molar mass of the structure shown. Active and inactive are the calls of the source. The calls are words filed in the database; no cut-off is given here.

How the values were obtained:
[1] = Therapeutic Index measured as the ratio of CyD50(polio) / ED99(polio) values; format: organism-based; conditions: enterovirus c; read-out: Therapeutic index 99
How it was run: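 TI99 = CyD50/ED99 for poliovirus. ED99 came from end-point titration in Vero cells at 37 °C over 3 days. CyD50 came from Vero cell growth: 10⁶ cells were given serial 2-fold compound dilutions in quadruplicate for 6 days at 37 °C, then trypsinized, counted and reseeded, repeated five times. Generation time was calculated per concentration.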

[2] = Cytotoxic dose at which 50% growth of normal cells is inhibited; format: cell-based; conditions: chlorocebus sabaeus, Vero cells; read-out: CyD50
How it was run: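 Cell-growth cytotoxicity in Vero cells or human skin fibroblasts. Serial 2-fold dilutions in M-199 with 6% newborn calf serum were added in quadruplicate to 10⁶ cells and held 6 days at 37 °C. Cells were trypsinized, counted and reseeded with compound, repeated five times. Generation time was calculated per concentration. CyD50 = lowest concentration at least doubling generation time versus untreated cells.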

[3] = system: Human rhinovirus sp.; experiment: Cytotoxic dose at which 50% growth of normal cells is inhibited against rhino virus infection.; format: functional
How it was run: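 Human skin fibroblasts, 10⁶ cells per flask, given serial 2-fold dilutions in quadruplicate in M-199 with 6% newborn calf serum and held 6 days at 37 °C. Cells were trypsinized, counted in a chamber and reseeded with compound over five repeat cycles. CyD50 = lowest concentration at least doubling cell generation time relative to untreated control.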

[4] = system: Human rhinovirus sp.; experiment: Minimum drug concentration at which 99% of the rhino virus is inhibited.; format: functional
How it was run: (§1)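 End-point titration with rhinovirus type 15 on human skin fibroblast monolayers. Cells were infected with serial 10-fold virus dilutions and allowed 1 h adsorption at 37 °C. Serial 2-fold compound dilutions were then added and plates incubated at 33 °C. CPE was read daily by light microscopy for at least 1 week, titres as TCD50/mL. ED99 = minimum concentration inhibiting 99% of virus.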

[5] = system: Enterovirus C; experiment: Minimal dose which produces titer reduction at 10 ug/mL (mD RF10e3); format: functional
[6] = system: Enterovirus C; experiment: The ratio of the poliovirus viral titer of the virus control (reduction factor) to the viral titer in the presence of the maximal non-toxic dose (RF MNTD); format: functional
How it was run: (§2)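 Poliovirus type 1 Brunhilde 1A/S3 in Vero monolayers. Serial 10-fold virus dilutions adsorbed 1 h at 37 °C, then serial 2-fold compound dilutions were added. Incubated at 37 °C and scored for CPE by light microscopy, with a 3-day readout. Titer reduction is control/treated TCD50/mL. ED99 is the minimum concentration inhibiting 99% of virus. Virus, cell and compound controls were included.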

[7] = system: Enterovirus C; experiment: Maximal non-toxic dose (MNTD) that shows antiviral activity.; format: functional
How it was run: (§3)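 End-point titration. Poliovirus type 1 Brunhilde was run in Vero cells at 37 °C with a 3-day read. Rhinovirus 15 was run in human skin fibroblasts at 33 °C with a 7-day read. Monolayers got serial 10-fold virus dilutions and adsorbed 1 h at 37 °C, then serial 2-fold compound dilutions (DMSO stock in maintenance medium). CPE was read by light microscopy. RF = control titer (TCD50/mL) / titer at maximal nontoxic dose.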

[8] = Therapeutic Index measured as the ratio of CyD50 (rhino) / ED99 (rhino) values.; conditions: read-out: Therapeutic index 99
How it was run: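 TI99 = CyD50/ED99 for rhinovirus 15. ED99 came from end-point titration in human skin fibroblasts at 33 °C over 7 days. CyD50 came from fibroblast growth: 10⁶ cells were given serial 2-fold compound dilutions in quadruplicate for 6 days at 37 °C, then counted and reseeded, repeated five times. Generation time was calculated per concentration.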

[9] = system: Enterovirus C; experiment: Minimum drug concentration at which 99% of the polio virus is inhibited; format: functional; how it was run: as §2
[10] = system: Human rhinovirus sp.; experiment: Minimum drug concentration at which 99% of the rhino virus is inhibited; NA= not active; format: functional, organism-based; how it was run: as §1
[11] = system: Enterovirus C; experiment: The ratio of the viral titer of the virus control (reduction factor) to the viral titer in the presence of the maximal non-toxic dose (RF MNTD) of the compound; format: functional; how it was run: as §3
[12] = system: Enterovirus C; experiment: Minimum drug concentration at which 99% of the polio virus is inhibited; NA= not active; format: functional, organism-based; how it was run: as §2
[13] = system: Enterovirus C; experiment: Minimum drug concentration at which 99% of the polio virus is inhibited; NA= Not active; format: functional, organism-based; how it was run: as §2
[14] = system: Human rhinovirus sp.; experiment: Antirhinovirus activity against rhinovirus serotype 29 which were grown on Ohio HeLa cells; format: functional
[15] = system: Human rhinovirus sp.; experiment: Antirhinovirus activity against rhinovirus serotype 41 which were grown on Ohio HeLa cells; format: functional
[16] = system: Human rhinovirus sp.; experiment: Antirhinovirus activity against rhinovirus serotype 2 which were grown on Ohio HeLa cells; format: functional
[17] = system: Human rhinovirus sp.; experiment: Antirhinovirus activity against rhinovirus serotype 70 which were grown on Ohio HeLa cells; format: functional
[18] = system: Human rhinovirus sp.; experiment: Antirhinovirus activity against rhinovirus serotype 15 which were grown on Ohio HeLa cells; format: functional
[19] = system: Human rhinovirus sp.; experiment: Antirhinovirus activity against rhinovirus serotype 39 which were grown on Ohio HeLa cells; format: functional
[20] = system: Human rhinovirus sp.; experiment: Antirhinovirus activity against rhinovirus serotype 59 which were grown on Ohio HeLa cells; format: functional
[21] = system: Human rhinovirus sp.; experiment: Antirhinovirus activity against rhinovirus serotype 89 which were grown on Ohio HeLa cells; format: functional
[22] = system: Human rhinovirus sp.; experiment: Antirhinovirus activity against rhinovirus serotype 9 which were grown on Ohio HeLa cells; format: functional
[23] = system: Human rhinovirus sp.; experiment: Antirhinovirus activity against rhinovirus serotype 14 which were grown on Ohio HeLa cells; format: functional
[24] = system: Human rhinovirus sp.; experiment: Antirhinovirus activity against rhinovirus serotype 85 which were grown on Ohio HeLa cells; format: functional
[25] = system: Human rhinovirus sp.; experiment: Antirhinovirus activity against rhinovirus serotype 63 which were grown on Ohio HeLa cells; format: functional

Structure (SMILES) | selectivity ratio [1] | CC50 [2] | CyD50 [3] | ED99 [4] | Minimal dose [5] | Reduction factor [6] | Max non-toxic dose [7] | selectivity ratio [8] | ED99 [9] | also measured
COc1cc(O)c2c(=O)c(OC)c(-c3ccc(O)cc3)oc2c1OC | 400 | > 100 µg/mL | >100 µg/mL | 0.5 µg/mL | 0.3 µg/mL | 1000000 | 25 µg/mL | > 200 | 0.25 µg/mL | –
CCOc1c(-c2ccc(O)cc2)oc2cc(C)ccc2c1=O | < 1 | 25 µg/mL (≈ 84.4 µM) | 25 µg/mL | – | – | 1 | 25 µg/mL | – | >25 µg/mL | ED99 [10]: inactive
COc1c(-c2ccc(O)cc2)oc2ccc(N)cc2c1=O | 2 | 10 µg/mL (≈ 35.3 µM) | – | – | 10 µg/mL | – | 10 µg/mL | – | 5 µg/mL | Reduction factor [11]: 10000
COc1c(-c2ccc(Cl)cc2)oc2ccc(Cl)cc2c1=O | – | 20 µg/mL (≈ 62.3 µM) | – | – | – | 1 | 25 µg/mL | – | – | ED99 [12]: inactive
COc1c(-c2ccc(O)cc2)oc2ccc([N+](=O)[O-])cc2c1=O | – | > 0.1 µg/mL | – | – | – | – | 50 µg/mL | – | – | ED99 [13]: inactive
COc1cc(C)c2c(=O)c(OC)c(-c3ccc(O)cc3)oc2c1 | 50 | 50 µg/mL (≈ 160 µM) | 50 µg/mL | 25 µg/mL | 0.5 µg/mL | 100000 | 25 µg/mL | 2 | 1 µg/mL | MIC50 [14]: 0.175 µg/mL (≈ 0.56 µM); MIC50 [15]: 0.375 µg/mL (≈ 1.2 µM); MIC50 [16]: 2.4 µg/mL (≈ 7.68 µM); MIC50 [17]: 5 µg/mL (≈ 16 µM); MIC50 [18]: 0.4 µg/mL (≈ 1.28 µM); MIC50 [19]: 12 µg/mL (≈ 38.4 µM); MIC50 [20]: 3 µg/mL (≈ 9.61 µM); MIC50 [21]: 0.2 µg/mL (≈ 0.64 µM); MIC50 [22]: 0.2 µg/mL (≈ 0.64 µM); MIC50 [23]: 10.8 µg/mL (≈ 34.6 µM)
N=C(N)N [GUANIDINE] | – | – | – | – | – | – | – | – | – | MIC50 [24]: 750 µg/mL (≈ 12700 µM); MIC50 [14]: > 64 µg/mL; MIC50 [15]: 1000 µg/mL (≈ 16900 µM); MIC50 [16]: > 64 µg/mL; MIC50 [17]: 6 µg/mL (≈ 102 µM); MIC50 [18]: 438 µg/mL (≈ 7410 µM); MIC50 [19]: 109 µg/mL (≈ 1850 µM); MIC50 [20]: 350 µg/mL (≈ 5920 µM); MIC50 [21]: 1000 µg/mL (≈ 16900 µM); MIC50 [25]: 500 µg/mL (≈ 8460 µM); MIC50 [22]: 375 µg/mL (≈ 6350 µM); MIC50 [23]: 7 µg/mL (≈ 118 µM)
COc1c(-c2ccc(O)cc2)oc2cccc(OC)c2c1=O | 15 | 150 µg/mL (≈ 503 µM) | 150 µg/mL | 15 µg/mL | 5 µg/mL | – | 10 µg/mL | 10 | 10 µg/mL | –
COc1c(-c2ccc(O)cc2)oc2cc(O)ccc2c1=O | 15 | 15 µg/mL (≈ 52.8 µM) | 25 µg/mL | 25 µg/mL | 4 µg/mL | – | 5 µg/mL | 1 | 1 µg/mL | –
COc1c(-c2ccc(O)cc2)oc2cc(O)cc(C)c2c1=O | 150 | 15 µg/mL (≈ 50.3 µM) | 15 µg/mL | 1 µg/mL | 0.05 µg/mL | 100000 | 10 µg/mL | 15 | 0.1 µg/mL | –
COc1ccc(-c2oc3ccc(Cl)cc3c(=O)c2OC)cc1 | – | 20 µg/mL (≈ 63.1 µM) | – | – | – | 1 | 25 µg/mL | – | – | ED99 [12]: inactive
COc1c(-c2ccc(O)cc2)oc2cc(Cl)ccc2c1=O | 14.3 | 100 µg/mL (≈ 330 µM) | 100 µg/mL | 25 µg/mL | 20 µg/mL | 10000 | 100 µg/mL | 4 | 7 µg/mL | –
